The text below walks through data of ChEMBL document CHEMBL4017497, “Structure-Affinity Relationships and Structure-Kinetics Relationships of Pyrido[2,1-f]purine-2,4-dione Derivatives as Human Adenosine A3 Receptor Antagonists” (J Med Chem, 2017).

The target of test [1] is T1, Adenosine receptor A3 (Homo sapiens) (UniProt P0DMS8).
T1 sequence (whole entry): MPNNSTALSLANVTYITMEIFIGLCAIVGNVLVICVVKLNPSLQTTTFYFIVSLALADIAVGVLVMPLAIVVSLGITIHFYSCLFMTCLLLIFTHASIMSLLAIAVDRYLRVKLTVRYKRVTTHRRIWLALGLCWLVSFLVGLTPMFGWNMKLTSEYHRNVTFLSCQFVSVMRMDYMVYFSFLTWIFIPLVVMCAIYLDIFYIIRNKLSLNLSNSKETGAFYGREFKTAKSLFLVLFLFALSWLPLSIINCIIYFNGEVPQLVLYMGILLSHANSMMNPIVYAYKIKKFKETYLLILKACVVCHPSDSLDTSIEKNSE
Kind of test: Displacement of [3H]PSB-11 from human adenosine A3 receptor expressed on CHO cell membranes assessed as association rate constant after 120 mins by scintillation spectrometry.

For test [2], the target named is T2, Adenosine receptor A3 (Homo sapiens, UniProt P0DMS8).
T2 sequence (P0DMS8 whole entry): T1 sequence (whole entry)
Put plainly: (§1) Displacement of [3H]PSB-11 from human adenosine A3 receptor expressed on CHO cell membranes after 2 hrs by scintillation spectrometry. In general terms: In a radioligand displacement assay an active substance lowers the binding of a labelled ligand.

The target of test [3] is T1, Adenosine receptor A3 (Homo sapiens). The description is as §1.
Test [4] shares this target. Put plainly: Displacement of [3H]PSB-11 from human adenosine A3 receptor expressed on CHO cell membranes assessed as kinetic rate index at IC50 measured after 240 mins by scintillation spectrometry. The procedure, abridged:
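Dual-point competition association at 10 °C. […] Specific binding read at 20 min (t1) and 240 min (t2); KRI derived from these two time points. n = 2 or 3.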

The target is the same in test [5]. Put plainly: Displacement of [3H]PSB-11 from human adenosine A3 receptor expressed on CHO cell membranes assessed as dissociation rate constant after 120 mins by scintillation spectrometry.
Test [6] addresses T2, Adenosine receptor A3. Put plainly: Antagonist activity at human adenosine A3 receptor expressed in CHO cell membranes assessed as inhibition of 2-Cl-IB-MECA-induced [35S]GTPgammaS binding measured after 30 mins. Format: functional. The following applies: read-out: pA2 (converted). Summed up: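 CHOhA3 membranes (15 μg) in 50 mM Tris-HCl, 5 mM MgCl2, 1 mM EDTA, 0.05% BSA, 1 mM DTT, pH 7.4, with 1 μM GDP and 5 μg saponin. […] 2-Cl-IB-MECA 0.1 nM–10 μM with ~0.3 nM [35S]GTPγS, 30 min at 25 °C. Filtration. Schild analysis from EC50 shifts gives pA2 and slope.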
A general note: Binding of GTPγS marks nucleotide exchange on a G protein.

For test [7], the target named is T2, Adenosine receptor A3. Kind of test: Antagonist activity at human adenosine A3 receptor expressed in CHO cell membranes assessed as inhibition of 2-Cl-IB-MECA-induced [35S]GTPgammaS binding preincubated with or without for 60 mins followed by addition of 2-Cl-IB-MECA and [35S]GTPgammaS measured after 30 mins. The format is functional. The following applies: read-out: pA2 (converted).

For orientation: Ki means the equilibrium dissociation constant of an inhibitor or competing ligand from its target. A lower Ki goes with higher affinity. With `COc1ccn2c(c1)nc1c2c(=O)n(CC2CC2)c(=O)n1Cc1ccc(Cl)c(Cl)c1`, the K stood at 1 ×10⁵ /M/s in test [1] and 5.3 ×10⁻⁵ /s in test [5]. Besides, the Ki in test [2] worked out at 5.3 nM. Also, the inhibition entry in test [3] is “Dose-dependent effect”. Also, the Activity index in test [4] came to 3.12.

`CCn1c(=O)c2c(nc3cc(OC)ccn32)n(Cc2ccccc2)c1=O` had a Ki in test [2] of 10.7 nM. Besides, the inhibition result in test [3] is “Dose-dependent effect”. Further, the Activity index in test [4] stood at 0.8.

For the compound `C=CCn1c(=O)c2c(nc3cc(OC)ccn32)n(Cc2ccccc2)c1=O`, the Ki in test [2] was found to be 5.9 nM. Further, the inhibition result in test [3] was “Dose-dependent effect”. For the same compound, the Activity index in test [4] came to 0.72.

In the case of `COc1ccc(Cn2c(=O)n(CC3CC3)c(=O)c3c2nc2cc(OC)ccn23)cc1`, the figures for the K in test [1] and in test [5] were 4.8 ×10⁵ /M/s and 7.8 ×10⁻⁵ /s, respectively. In test [2], the Ki was 1.4 nM. For the same compound, the inhibition result in test [3] is “Dose-dependent effect”. Besides, in test [4], the Activity index was found to be 1.39.

Take `COc1ccn2c(c1)nc1c2c(=O)n(CC2CC2)c(=O)n1Cc1cccc(Cl)c1`: the K is 8.2 ×10⁵ /M/s in test [1] and 4.7 ×10⁻⁴ /s in test [5]. In test [2], this compound registered an inhibition constant (Ki) of 4.9 nM. In addition, the inhibition result in test [3] was “Dose-dependent effect”. The Activity index in test [4] amounted to 0.89.

`COc1ccn2c(c1)nc1c2c(=O)n(CCC(C)C)c(=O)n1Cc1ccccc1`: the Ki in test [2] was found to be 3.5 nM. The inhibition entry in test [3] is “Dose-dependent effect”. The Activity index in test [4] came to 1.39.

`CCCCn1c(=O)c2c(nc3cc(OC)ccn32)n(Cc2ccccc2)c1=O`: the Ki in test [2] came to 1.5 nM. Moreover, the inhibition result in test [3] is “Dose-dependent effect”. Also, the Activity index in test [4] was found to be 1.29.

For the compound `COc1ccn2c(c1)nc1c2c(=O)n(C[Si](C)(C)C)c(=O)n1Cc1ccccc1`, in test [2], affinity was put at a Ki of 2.7 nM. Besides, the inhibition entry in test [3] was “Dose-dependent effect”. For the same compound, in test [4], the Activity index was found to be 1.36.

On to `COc1ccn2c(c1)nc1c2c(=O)n(CC2CC2)c(=O)n1Cc1ccc(Cl)cc1`, for which the K in test [1] came to 3 ×10⁶ /M/s; in test [5], 8.2 ×10⁻⁴ /s. The inhibitory constant (Ki) in test [2] came to 1.2 nM. The inhibition entry in test [3] is “Dose-dependent effect”. Further, the Activity index in test [4] worked out at 1.11.

In the case of `COc1ccn2c(c1)nc1c2c(=O)n(CC2CC2)c(=O)n1Cc1cccc(C)c1`, the Ki in test [2] came out at 1.5 nM. In addition, the inhibition result in test [3] is “Dose-dependent effect”. Further, the Activity index in test [4] is 1.18.

On to `COc1cccc(Cn2c(=O)n(CC3CC3)c(=O)c3c2nc2cc(OC)ccn23)c1`, for which the K in test [1] is 4.8 ×10⁵ /M/s; in test [5] it was 4.7 ×10⁻⁵ /s. The same compound registered an inhibition constant Ki in test [2] of 0.38 nM. Besides, in test [3], the inhibition entry is “Dose-dependent effect”. Also, in test [4], the Activity index was 2.24. Also, the Kb in test [6] is 1.26 nM.

`COc1ccn2c(c1)nc1c2c(=O)n(CC2CC2)c(=O)n1CCc1ccccc1`: affinity in test [2] was put at a Ki of 7.7 nM. Moreover, the inhibition entry in test [3] was “Dose-dependent effect”. Further, the Activity index in test [4] came out at 1.09.

As to `COc1ccn2c(c1)nc1c2c(=O)n(CC2CC2)c(=O)n1Cc1ccccc1`, the figures for the K in test [1] and in test [5] were 2.8 ×10⁶ /M/s and 6 ×10⁻⁵ /s, respectively. This compound came in with a Ki in test [2] of 1 nM. In test [3], the inhibition result is “Dose-dependent effect”. Also, in test [4], the Activity index was found to be 2.68.

Consider `COc1ccn2c(c1)nc1c2c(=O)n(CC(C)(C)C)c(=O)n1Cc1ccccc1`, for which the K in test [1] came out at 5.5 ×10⁵ /M/s; in test [5] it was 1.1 ×10⁻⁴ /s. In test [2], this compound returned an inhibitory constant (Ki) of 3.5 nM. Besides, the inhibition entry in test [3] was “Dose-dependent effect”. The Activity index in test [4] worked out at 1.73.

For the compound `COc1ccn2c(c1)nc1c2c(=O)n(CC(C)C)c(=O)n1Cc1ccccc1`, the K in test [1] is 7.8 ×10⁵ /M/s; in test [5] it was 2 ×10⁻⁴ /s. In test [2], this compound gave a Ki of 1.2 nM. The inhibition entry in test [3] is “Dose-dependent effect”. For the same compound, the Activity index in test [4] amounted to 1.64.

The compound `COc1ccn2c(c1)nc1c2c(=O)n(CCCO)c(=O)n1Cc1ccccc1` came in with an inhibitory constant (Ki) in test [2] of 81 nM. Besides, in test [3], the inhibition result was “Dose-dependent effect”. In addition, the Activity index in test [4] came out at 1.04.

Regarding `COc1ccn2c(c1)nc1c2c(=O)n(CC2CC2)c(=O)n1Cc1ccc(C)cc1`, the inhibition result in test [3] was “Dose-dependent effect”.

Consider `COc1ccn2c(c1)nc1c2c(=O)n(C)c(=O)n1Cc1ccccc1`, for which the Ki in test [2] worked out at 20.8 nM. Also, the inhibition result in test [3] is “Dose-dependent effect”. The Activity index in test [4] was found to be 0.54.

On to `CCc1ccc(Cn2c(=O)n(CC3CC3)c(=O)c3c2nc2cc(OC)ccn23)cc1`, for which the inhibitory constant (Ki) in test [2] was 0.71 nM. The inhibition entry in test [3] was “Dose-dependent effect”. The Activity index in test [4] was determined as 0.81.

For `CCCCCCCn1c(=O)c2c(nc3cc(OC)ccn32)n(Cc2ccccc2)c1=O`, the K in test [1] worked out at 4.2 ×10⁵ /M/s; in test [5], 6.2 ×10⁻⁵ /s. The compound further displayed a Ki in test [2] of 6.8 nM. For the same compound, the inhibition entry in test [3] was “Dose-dependent effect”. Besides, in test [4], the Activity index was determined as 4.06.

Regarding `COCCn1c(=O)c2c(nc3cc(OC)ccn32)n(Cc2ccccc2)c1=O`, the K came to 4.3 ×10⁵ /M/s in test [1] and 6.3 ×10⁻⁴ /s in test [5]. In test [2], the affinity, expressed as Ki, was 23 nM. Further, the inhibition entry in test [3] is “Dose-dependent effect”. The Activity index in test [4] was found to be 0.7.

`COc1ccn2c(c1)nc1c2c(=O)n(CC2CCC2)c(=O)n1Cc1ccccc1` had an inhibitory constant (Ki) in test [2] of 2.7 nM. In test [3], the inhibition entry was “Dose-dependent effect”. Also, the Activity index in test [4] was 1.48.

Compound `COc1ccn2c(c1)nc1c2c(=O)n(CC2CC2)c(=O)n1Cc1ccc(Br)cc1` returned a Ki in test [2] of 1.2 nM. In addition, in test [3], the inhibition entry was “Dose-dependent effect”. Also, in test [4], the Activity index worked out at 1.19.

`COc1ccn2c(c1)nc1c2c(=O)n(CCC(C)(C)C)c(=O)n1Cc1ccccc1` had an inhibition constant (Ki) in test [2] of 8 nM. Besides, the inhibition result in test [3] is “Dose-dependent effect”. Further, the Activity index in test [4] amounted to 0.95.

In test [2], `C#CCn1c(=O)c2c(nc3cc(OC)ccn32)n(Cc2ccccc2)c1=O` came in with a Ki of 4.3 nM. Besides, the inhibition result in test [3] was “Dose-dependent effect”. Besides, the Activity index in test [4] is 1.2.

Take `CCCCCn1c(=O)c2c(nc3cc(OC)ccn32)n(Cc2ccccc2)c1=O`: the K was found to be 1.1 ×10⁶ /M/s in test [1] and 6 ×10⁻⁴ /s in test [5]. The same compound displayed an inhibition constant Ki in test [2] of 3.5 nM. The inhibition entry in test [3] was “Dose-dependent effect”. Further, the Activity index in test [4] was determined as 1.11.

Consider `COc1ccn2c(c1)nc1c2c(=O)[nH]c(=O)n1Cc1ccccc1`, for which the K in test [1] amounted to 5.3 ×10⁵ /M/s; in test [5] it was 1.4 ×10⁻² /s. This compound showed a Ki in test [2] of 108 nM. Moreover, the inhibition result in test [3] was “Dose-dependent effect”. Besides, the Activity index in test [4] is 0.38. For the same compound, the figures for the Kb in test [6] and in test [7] were 63.1 nM and 158 nM, respectively.

In test [2], `C=CCCn1c(=O)c2c(nc3cc(OC)ccn32)n(Cc2ccccc2)c1=O` showed a Ki of 1.4 nM. The inhibition entry in test [3] was “Dose-dependent effect”. In addition, the Activity index in test [4] turned out to be 1.23.

As to `CCCn1c(=O)c2c(nc3cc(OC)ccn32)n(Cc2ccccc2)c1=O`, the figures for the K in test [1] and in test [5] were 8.5 ×10⁵ /M/s and 3.2 ×10⁻⁴ /s, respectively. Moreover, in test [2], the inhibitory constant (Ki) was found to be 3.2 nM. In test [3], the inhibition result is “Dose-dependent effect”. The Activity index in test [4] came to 0.99.

Take `CCCCCCn1c(=O)c2c(nc3cc(OC)ccn32)n(Cc2ccccc2)c1=O`: the K came out at 2.3 ×10⁵ /M/s in test [1] and 8.2 ×10⁻⁵ /s in test [5]. In test [2], the Ki was found to be 2.8 nM. Also, the inhibition result in test [3] was “Dose-dependent effect”. In addition, the Activity index in test [4] was 2.18.
